# Reference: ChEMBL document CHEMBL4017524, “A Novel Arylurea Fatty Acid That Targets the Mitochondrion and Depletes Cardiolipin To Promote Killing of Breast Cancer Cells” (J Med Chem, 2017)
# Activity calls are given as the source filed them. No cut-off for these calls is given here.
# Legend:
# [1] = system: MDA-MB-231; test: Cytotoxicity against human MDA-MB-231 cells assessed as decrease in ATP production at 10 uM after 24 to 48 hrs by CellTiter-Glo luminescent assay; format: functional, cell-based
# [2] = system: MDA-MB-231; test: Cytotoxicity against human MDA-MB-231 cells assessed as decrease in cell adherence at 40 uM after 48 hrs by crystal violet staining based assay; format: functional
# [3] = system: MDA-MB-231; test: Induction of apoptosis in human MDA-MB-231 cells assessed as increase in caspases 3/7 activity at 10 uM after 48 hrs by Caspase-Glo assay; format: functional, cell-based
# [4] = system: MDA-MB-231; test: Induction of apoptosis in human MDA-MB-231 cells assessed as mitochondrial membrane disruption by measuring red to green fluorescence ratio at 10 uM after 24 hrs by JC-1 staining based microscopic method relative to control; format: functional
# In short: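 Cells exposed for 24 h at 10 µM, then stained with the cationic dye JC-1. Red (aggregate, intact inner membrane) to green (monomer) fluorescence ratio expressed relative to DMSO control. Mean±SEM of three experiments.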
# [5] = system: MDA-MB-231; test: Cytotoxicity against human MDA-MB-231 cells assessed as decrease in cell viability at 40 uM after 48 hrs by crystal violet staining based assay; format: functional
# [6] = system: T47D; test: Cytotoxicity against human T47D cells assessed as decrease in ATP production at 10 uM up to 72 hrs by CellTiter-Glo luminescent assay; format: functional, cell-based
# [7] = system: MCF7; test: Cytotoxicity against human MCF7 cells assessed as decrease in ATP production at 10 uM up to 72 hrs by CellTiter-Glo luminescent assay; format: functional, cell-based
# [8] = system: T47D; test: Induction of apoptosis in human T47D cells assessed as increase in caspases 3/7 activity at 10 uM after 48 hrs by Caspase-Glo assay; format: functional, cell-based
# [9] = system: MDA-MB-231; test: Induction of mitochondrial membrane disruption in human MDA-MB-231 cells assessed as mitochondrial cardiolipin level at 14 uM after 24 hrs relative to control; format: functional
# [10] = system: MDA-MB-231; test: Cytotoxicity against human MDA-MB-231 cells assessed as ATP production at 10 uM after 24 hrs by CellTiter-Glo luminescent assay relative to control; format: functional
# In short: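 MDA-MB-231 cells exposed to 10 µM for 24 h, then ATP formation measured and expressed relative to DMSO-treated control. Basal ATP per 7.5 x 10⁴ cells was recorded at 24 h. Mean±SEM from three separate experiments.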
# [11] = system: MDA-MB-231; test: Induction of mitochondrial membrane disruption in human MDA-MB-231 cells assessed as mitochondrial phosphatidylglycerol level at 14 uM after 24 hrs in presence of oleic acid; format: functional, cell-based
# [12] = system: MCF-10A; test: Cytotoxicity against human MCF10A cells assessed as decrease in ATP production at 10 to 20 uM after 48 hrs by CellTiter-Glo luminescent assay; format: cell-based
# [13] = system: Mus musculus; test: Toxicity in Balb/c nude mouse assessed as change in body weight at 2.5 to 40 mg/kg, ip qd for 5 days; format: organism-based; conditions: in vivo, 120 h
# In short: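 Balb/c mice given 2.5-40 mg/kg intraperitoneally for 5 days. Weight gain and other signs of toxicity were monitored.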
# [14] = system: MDA-MB-231; test: Cytotoxicity against human MDA-MB-231 cells assessed as decrease in ATP production at 10 uM after 24 hrs in presence of mitochondrial permeability transition pore inhibitor cyclosporin A by CellTiter-Glo luminescent assay; format: functional, cell-based
# In short: (§1)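 ATP formation read in MDA-MB-231 cells co-treated with BAPTA-AM (5 or 25 µM) or with cyclosporin A (10 or 20 µM).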
# [15] = system: MDA-MB-231; test: Antitumor activity against human MDA-MB-231 cells xenografted in Balb/c nu/nu mouse assessed as decrease in Ki67 biomarkers at 2.5 to 40 mg/kg, ip qd administered 6 days per week for 32 to 38 days by […] immunohistochemical analysis; format: functional, organism-based
# In short: (§2)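 Female nu/nu mice, 7 weeks old, n=5-8 per group. Each received 4x10⁵ cells in 100 µl by subcutaneous injection into the 4th mammary fat pad. Intraperitoneal dosing at graded doses. Body weights and tumour sizes were measured. Isolated tumour sections were stained for TUNEL (apoptosis) and Ki67 (proliferation), with DAPI nuclear stain.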
# [16] = system: MDA-MB-231; test: Cytotoxicity against human MDA-MB-231 cells assessed as ATP production at 10 uM after 48 hrs by CellTiter-Glo luminescent assay relative to control; format: functional
# [17] = system: MDA-MB-231; test: Cytotoxicity against human MDA-MB-231 cells assessed as decrease in cell viability at 40 uM after 48 hrs in presence of alpha-tocopherol by crystal violet staining based assay; format: functional
# [18] = system: MDA-MB-231; test: Induction of mitochondrial membrane disruption in human MDA-MB-231 cells assessed as mitochondrial phosphatidylglycerol level at 14 uM after 24 hrs relative to control; format: functional
# [19] = system: MDA-MB-231; test: Induction of reactive oxygen species in human MDA-MB-231 cells after 2 to 6 hrs by 2',7'-dichlorofluorescin dye based flow cytometric analysis; format: functional, cell-based
# In short: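 Pro-oxidant stress followed by flow cytometry using 2',7'-dichlorofluorescin diacetate after 2-6 h of treatment in MDA-MB-231 cells.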
# [20] = system: MDA-MB-231; test: Cell cycle arrest in human MDA-MB-231 cells assessed as decrease in accumulation of G2M phase at 10 uM after 24 hrs by propidium iodide staining based flow cytometric analysis; format: functional
# [21] = system: MDA-MB-231; test: Induction of apoptosis in human MDA-MB-231 cells assessed as late apoptotic cells at 10 uM after 48 hrs by annexin VFITC/7AAD staining based flow cytometry (reference value: 5.9 +/- 0.9%); format: functional
# In short: (§3)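 Annexin V-FITC/7AAD flow cytometry of cells after 48 h at 10 µM. Quadrants: E4 annexin V only (early apoptotic), E2 dual-stained (late apoptotic), E1 7AAD only, E3 unstained (viable). Compared with DMSO control. Mean±SEM from three experiments.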
# [22] = system: MDA-MB-468; test: Induction of apoptosis in human MDA-MB-468 cells assessed as increase in caspases 3/7 activity at 10 uM after 48 hrs by Caspase-Glo assay; format: functional, cell-based
# [23] = system: MDA-MB-231; test: Antitumor activity against human MDA-MB-231 cells xenografted in ip dosed Balb/c nu/nu mouse assessed as decrease in tumor volume administered once daily 6 days per week for 32 to 38 days; format: functional, organism-based; in short: as §2
# [24] = system: MDA-MB-231; test: Induction of mitochondrial membrane disruption in human MDA-MB-231 cells assessed as mitochondrial cardiolipin level at 14 uM after 24 hrs in presence of oleic acid; format: functional, cell-based
# [25] = system: MDA-MB-231; test: Induction of apoptosis in human MDA-MB-231 cells assessed as mitochondrial membrane disruption at 10 uM after 6 hrs by JC-1/Hoechst 33342 staining based fluorescence microscopic assay; format: functional, cell-based
# In short: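 Treatment with 10 µM or DMSO for 6 h. Cells were washed twice with serum-free medium, then incubated with JC-1 in serum-free medium at 37°C for 20 min. Hoechst 33342 nuclear counterstain, then fluorescence microscopy of green monomers versus red aggregates.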
# [26] = system: MDA-MB-231; test: Cell cycle arrest in human MDA-MB-231 cells assessed as decrease in accumulation of S phase at 10 uM after 24 hrs by propidium iodide staining based flow cytometric analysis; format: functional
# [27] = system: MDA-MB-231; test: Induction of apoptosis in human MDA-MB-231 cells assessed as plasma membrane phospholipid phosphatidylcholine level per 1.05 X 10^7 cells at 14 uM after 24 hrs (reference value: 91 +/- 9 ug); format: functional
# [28] = system: MDA-MB-468; test: Cytotoxicity against human MDA-MB-468 cells assessed as decrease in ATP production at 10 uM up to 72 hrs by CellTiter-Glo luminescent assay; format: functional, cell-based
# [29] = system: MDA-MB-231; test: Cytotoxicity against human MDA-MB-231 cells assessed as decrease in ATP production at 10 uM after 24 hrs in presence of Ca2+ chelator BAPTA-AM by CellTiter-Glo luminescent assay; format: functional, cell-based; in short: as §1
# [30] = system: MDA-MB-231; test: Induction of apoptosis in human MDA-MB-231 cells assessed as viable cells at 10 uM after 48 hrs by annexin VFITC/7AAD staining based flow cytometry (reference value: 86.2 +/- 2.3%); format: functional; conditions: MDA-MB-231, 48 h, read-out: Activity; in short: as §3
# [31] = system: MCF7; test: Induction of apoptosis in human MCF7 cells assessed as increase in caspases 3/7 activity at 10 uM after 48 hrs by Caspase-Glo assay; format: functional, cell-based
# [32] = system: MDA-MB-231; test: Cell cycle arrest in human MDA-MB-231 cells assessed as accumulation at sub-G1 phase at 10 uM after 24 hrs by propidium iodide staining based flow cytometric analysis (reference value: 1.4 +/- 0.03%); format: functional
# [33] = system: MDA-MB-231; test: Induction of apoptosis in human MDA-MB-231 cells assessed as necrotic cells at 10 uM after 48 hrs by annexin VFITC/7AAD staining based flow cytometry (reference value: 1.5 +/- 0.2%); format: functional; in short: as §3
# [34] = system: MDA-MB-231; test: Antitumor activity against human MDA-MB-231 cells xenografted in Balb/c nu/nu mouse assessed as TUNEL positive cells at 2.5 to 40 mg/kg, ip qd administered 6 days per week for 32 to 38 days; format: functional, organism-based; in short: as §2
# [35] = system: MDA-MB-231; test: Induction of apoptosis in human MDA-MB-231 cells assessed as early apoptotic cells at 10 uM after 48 hrs by annexin VFITC/7AAD staining based flow cytometry (reference value: 6.6 +/- 1.4%); format: functional; in short: as §3
# [36] = system: MDA-MB-231; test: Induction of apoptosis in human MDA-MB-231 cells assessed as increase in caspases 3/7 activity at 10 uM after 24 hrs by Caspase-Glo assay relative to control; format: functional
# In short: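 Executioner caspase-3/7 activity read after 24 h exposure at 10 µM and expressed relative to DMSO-treated control. Basal activity per 7.5 x 10⁴ cells was recorded. Mean±SEM of three separate experiments.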
# [37] = system: MDA-MB-231; test: Cell cycle arrest in human MDA-MB-231 cells assessed as decrease in accumulation of G0G1 phase at 10 uM after 24 hrs by propidium iodide staining based flow cytometric analysis; format: functional
# [38] = system: MDA-MB-231; test: Induction of apoptosis in human MDA-MB-231 cells at 10 uM after 48 hrs by annexin VFITC/7AAD staining based flow cytometry; format: functional, cell-based; in short: as §3
# [39] = system: MDA-MB-231; test: Cell cycle arrest in human MDA-MB-231 cells at 10 uM after 24 hrs by propidium iodide staining based flow cytometric analysis
smiles,measurement,setting,value
Cc1cc(NC(=O)NCCCCCCCCCCCCCCCC(=O)O)ccc1Cl,Activity,[1],inactive
same,Activity,[2],inactive
same,Activity,[3],inactive
same,Activity,[4],inactive
same,Activity,[5],inactive
O=C(O)CCCCCCCCCCCCCCCNC(=O)Nc1ccc(Cl)c(C(F)(F)F)c1,Activity,[6],Active
same,Activity,[7],Active
same,Activity,[8],Active
same,Activity,[9],61%
same,Activity,[10],72%
same,Activity,[11],inactive
same,Activity,[2],Active
same,Activity,[12],Non-Toxic
same,Activity,[13],Non-Toxic
same,Activity,[14],Active
same,Activity,[15],Active
same,Activity,[16],30%
same,Activity,[17],Active
same,Activity,[18],61%
same,Activity,[19],inactive
same,Activity,[20],Active
same,Activity,[21],20%
same,Activity,[4],32%
same,Activity,[22],inactive
same,Activity,[5],Active
same,Activity,[23],Dose-dependent effect
same,Activity,[24],inactive
same,Activity,[25],Active
same,Activity,[26],Active
same,Activity,[27],88 µg
same,Activity,[28],Active
same,Activity,[29],Active
same,viability at 10 µM,[30],62.4%
same,Activity,[31],inactive
same,Activity,[32],20%
same,Activity,[33],5.9%
same,Activity,[34],Active
same,Activity,[35],11%
same,Activity,[36],203%
same,Activity,[37],Active
CC(C)(C)c1ccc(NC(=O)NCCCCCCCCCCCCCCCC(=O)O)cc1,Activity,[1],inactive
same,Activity,[4],inactive
COc1ccc(NC(=O)NCCCCCCCCCCCCCCCC(=O)O)cc1,Activity,[1],inactive
same,Activity,[4],inactive
CNC(=O)c1cc(Oc2ccc(NC(=O)Nc3ccc(Cl)c(C(F)(F)F)c3)cc2)ccn1,Activity,[25],Active
O=C(O)CCCCCCCCCCCCCCCNC(=O)Nc1ccccc1,Activity,[1],inactive
same,Activity,[2],inactive
same,Activity,[3],inactive
same,Activity,[4],inactive
same,Activity,[5],inactive
same,Activity,[38],inactive
same,Activity,[39],inactive
